How the values were obtained:
[1] = target: native (unmodified) BSA (Bos taurus, UniProt P02769); assay: Intrinsic fluorescence quenching, binding constant and thermodynamics; design: species or system Bovine; settings: unmodified albumin
[2] = physiological pH; cited from earlier work
[3] = Effect of temperature on hydrolytic stability of curcumin; type: physicochemical; settings: 80°C, 10 μM curcumin, 20 mM sodium phosphate buffer pH 7.0, 60 min, darkness
Procedure, shortened: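 Test compound: 1 mM methanol stock diluted to 10 μM in 20 mM sodium phosphate buffer pH 7.0. Kept in darkness at 4, 25, 37 or 80 °C for up to 60 min and sampled at set intervals. Fluorescence spectra were taken at excitation 420 nm, emission 440–700 nm, with slits 10/20. Maximum emission was followed over time, and the decomposition rate was taken from the initial slope of a linear fit.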

[4] = ref 3b; cited from earlier work
[5] = system: SKNMC cells; assay: MTT assay, in vitro anti-cancer activity; type: cell-based, human; settings: 44 µM, 24 h
Procedure, shortened: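 SKNMC cells were grown in DMEM with 10% FBS and 1% penicillin–streptomycin at 37 °C, 5% CO2, 95% humidity. They were seeded at 20,000/well and pre-incubated 24 h. Medium was replaced with protein-free DMEM, and test compound in DMSO (0–50 μM), alone or protein-complexed, was added for 24 h. MTT (0.5 mg/mL) was added for 4 h, formazan was dissolved in DMSO, and A570 was read. Viability is relative to untreated cells; three separate experiments.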

[6] = target: modified (acetylated) BSA (Bos taurus, UniProt P02769); assay: Intrinsic fluorescence quenching, binding constant and thermodynamics; design: species or system Bovine; settings: modified albumin
Procedure, shortened: (§1)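 Proteins were acetylated at 10% w/v in water, 30 °C, pH 7.5–8.5, with acetic anhydride 0.5 g/g protein added over 30–90 min. They were dialysed 24 h against 20 mM phosphate pH 7.0, and lysine modification was checked by TNBS. β-lg was purified from cow milk (>97% by SDS-PAGE). Protein (1 μM) was mixed 1 min with test compound (0–2 μM). Intrinsic fluorescence was read at ex 290, em 310–700 nm. Kb and n came from a double-log Stern–Volmer plot, ΔH°/ΔS° from van't Hoff, and ΔG° from Gibbs.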

[7] = system: PC12 cells; assay: Intracellular ROS; type: cell-based, rat; settings: 1 μM curcumin pretreatment 6 h, H2O2 125 μM 16 h, DCFH-DA
Procedure, shortened: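 PC12 cells were seeded at 20,000/well and pre-incubated 24 h, then switched to protein-free DMEM. They were pretreated 6 h with 1 μM test compound or its protein complex, then exposed to freshly prepared H2O2 (125 μM) for 16 h. DCFH-DA (10 μM) was added for 45 min at 37 °C. Cells were washed twice in PBS, and DCF fluorescence (ex 480/488, em 540/525 nm) was read by microplate reader. Controls were DMSO-treated cells. Results are mean ± S.E.M. of three experiments.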

[8] = Solvent- and light-mediated curcumin degradation; type: physicochemical; settings: absolute ethanol, 10 μM curcumin, absorbance 420 nm
Procedure, shortened: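 Test compound: 5 mM methanol stock diluted to 10 μM in absolute ethanol. Samples were held at room temperature either in darkness or under a 100 W lamp. Absorbance maximum at 420 nm was recorded at intervals within 30 min. Degradation rate was taken from the initial slope of a best-fit line.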

[9] = phase I trial, oral administration of 3.6 g/day; cited from earlier work
[10] = without and in the presence of β-lg; ref 10d; cited from earlier work
[11] = extremely safe even at very high doses; cited from earlier work
[12] = target: T1, modified (acetylated) β-lg (Bos taurus, UniProt P02754); assay: Intrinsic fluorescence quenching, binding constant and thermodynamics; design: species or system Bovine; settings: modified B-LG
T1 sequence (P02754 17-178): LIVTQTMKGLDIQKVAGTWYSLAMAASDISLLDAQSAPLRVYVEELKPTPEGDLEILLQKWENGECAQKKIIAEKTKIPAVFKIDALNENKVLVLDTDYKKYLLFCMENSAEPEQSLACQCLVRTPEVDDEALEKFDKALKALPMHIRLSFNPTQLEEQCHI
Procedure, shortened: as §1

[13] = target: T2, native (unmodified) β-lg (Bos taurus, UniProt P02754); assay: Intrinsic fluorescence quenching, binding constant and thermodynamics; design: species or system Bovine; settings: unmodified B-LG
T2 sequence (P02754 17-178): T1 sequence (P02754 17-178)
Procedure, shortened: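 Unmodified protein was used; β-lg was purified from fresh cow milk (>97% by SDS-PAGE). Protein (1 μM) in 20 mM sodium phosphate pH 7.0 was co-incubated 1 min with test compound (0–2 μM). Quenching was read at excitation 290 nm, emission 310–700 nm, slits 5/10 nm. Kb and n came from a modified Stern–Volmer double-log plot, ΔH° and ΔS° from the van't Hoff ln Kb vs 1/T slope and intercept, and ΔG° from the Gibbs equation. Data points are means of three determinations.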

Chain of modified (acetylated) BSA (P02769 25-607): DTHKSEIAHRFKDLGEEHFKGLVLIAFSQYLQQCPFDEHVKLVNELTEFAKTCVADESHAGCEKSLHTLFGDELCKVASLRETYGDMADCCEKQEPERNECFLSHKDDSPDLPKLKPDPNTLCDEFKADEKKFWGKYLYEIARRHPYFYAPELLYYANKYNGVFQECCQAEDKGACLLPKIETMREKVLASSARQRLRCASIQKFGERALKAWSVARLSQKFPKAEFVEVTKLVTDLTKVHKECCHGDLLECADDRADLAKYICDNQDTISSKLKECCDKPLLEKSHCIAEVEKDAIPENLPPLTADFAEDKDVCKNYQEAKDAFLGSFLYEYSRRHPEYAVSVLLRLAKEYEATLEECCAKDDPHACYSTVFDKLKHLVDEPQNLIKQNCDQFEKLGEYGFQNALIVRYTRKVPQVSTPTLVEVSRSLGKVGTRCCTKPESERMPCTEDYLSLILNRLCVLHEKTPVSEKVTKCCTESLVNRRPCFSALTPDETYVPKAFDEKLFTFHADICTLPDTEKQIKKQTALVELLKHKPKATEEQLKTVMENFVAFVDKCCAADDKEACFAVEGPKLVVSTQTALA
Chain of native (unmodified) BSA (P02769 25-607): as above

ΔG° ([1]; 310 K (per Table S1)): -9.1702 ± 0.2751 kcal/mol
N (number of curcumin binding sites) ([1]; Table 1): 1.249±0.02
ΔH° ([1]; van't Hoff, 277-310 K): 6.4971 ± 0.195 kcal/mol
ΔS° ([1]; van't Hoff, 277-310 K): 0.212±0.002 J mol^-1·K^-1
initial curcumin population remained intact [3]: more than 40%
ΔG° ([6]; 310 K (per Table S1)): -4.6953 ± 0.141 kcal/mol
N (number of curcumin binding sites) ([6]; Table 1): 0.975±0.015
ΔH° ([6]; van't Hoff, 277-310 K): -8.1783 ± 0.163 kcal/mol
ΔS° ([6]; van't Hoff, 277-310 K): -0.047±0.001 J mol^-1·K^-1
degradation in non-aqueous solvent [8]: did not degrade
ΔG° ([12]; 310 K (per Table S1)): -9.6836 ± 0.387 kcal/mol
N (number of curcumin binding sites) ([12]; Table 1): 1.347±0.042
ΔH° ([12]; van't Hoff, 277-310 K): 2.227 ± 0.0225 kcal/mol
ΔS° ([12]; van't Hoff, 277-310 K): 0.161±0.006 J mol^-1·K^-1
ΔG° ([13]; 310 K (per Table S1)): -7.0335 ± 0.4218 kcal/mol
N (number of curcumin binding sites) ([13]; Table 1): 1.145±0.034
ΔH° ([13]; van't Hoff, 277-310 K): -6.4892 ± 0.195 kcal/mol
ΔS° ([13]; van't Hoff, 277-310 K): 0.007±0.001 J mol^-1·K^-1
Substance: 1,7-bis(4-hydroxy-3-methoxyphenyl)-1,6- heptadiene-3,5-dione [curcumin]
time to molecular fragmentation and degradation by hydrolysis [2]: ≤ 30 min
solubility in water [4]: about 11 ng/mL
cell viability [5]: 88%
effect on H2O2-induced intracellular ROS levels [7]: significantly reduced
concentration of curcumin in plasma [9]: 11.1 nM
concentration of curcumin in target tissues [9]: 1300 nM
curcumin half-life [10]: 30.8 min
safe dose [11]: 8 to 12 g/day

Source: PMC6416488 (Protein and Peptide Letters, 2019)
